Rows were chosen to be rich in hits. Some 1.3% of all compounds tested hit in one or more screens of this group.
mABHD4 FP: inhibits mouse alpha/beta hydrolase domain 4; Q8VD66; purified mABHD4, FP-Rh probe fluorescence polarization; inhibition, % at 8.92 µM; 370,000 compounds, 0.54% hits; AID 720543;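 active means inhibition exceeding the mean over every tested compound plus 3 SD, cut at about 30% in these data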
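assay system = mABHD4 protein | compound dosing = single nominal dose of 8.92 µM, 0.89% DMSO final | read-out basis = percent inhibition of probe binding, normalized to plate controls | schedule = Enzyme–compound pre-incubation 45 min, then probe 60 min, both 25 °C | detection = fluorescence polarization, excitation 525 nm, emission 598 nm, BODIPY TMR filters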
HTRA1 inh: blocks human HTRA1 serine peptidase | recombinant HTRA1, FP-rhodamine activity-based probe, fluorescence polarization | 340,000 compounds, 0.5% hits | inhibition, % at 5.96 µM; in the data active means inhibition above about 36%
DDE Tn6 FP inh: DD(E)-Tn6 binding inhibition, primary FP screen | Fibrin DD(E) TRITC-Tn6 fluorescence polarization displacement | inhibition, % at 8.3 µM | P02675 | 370,000 compounds, 0.21% hits | AID 720509;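 active means inhibition above a per-campaign cutoff: mean of compounds within control limits plus 3 SD, cut at about 15% in these data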
Target sequence (P02675 whole entry, looked up): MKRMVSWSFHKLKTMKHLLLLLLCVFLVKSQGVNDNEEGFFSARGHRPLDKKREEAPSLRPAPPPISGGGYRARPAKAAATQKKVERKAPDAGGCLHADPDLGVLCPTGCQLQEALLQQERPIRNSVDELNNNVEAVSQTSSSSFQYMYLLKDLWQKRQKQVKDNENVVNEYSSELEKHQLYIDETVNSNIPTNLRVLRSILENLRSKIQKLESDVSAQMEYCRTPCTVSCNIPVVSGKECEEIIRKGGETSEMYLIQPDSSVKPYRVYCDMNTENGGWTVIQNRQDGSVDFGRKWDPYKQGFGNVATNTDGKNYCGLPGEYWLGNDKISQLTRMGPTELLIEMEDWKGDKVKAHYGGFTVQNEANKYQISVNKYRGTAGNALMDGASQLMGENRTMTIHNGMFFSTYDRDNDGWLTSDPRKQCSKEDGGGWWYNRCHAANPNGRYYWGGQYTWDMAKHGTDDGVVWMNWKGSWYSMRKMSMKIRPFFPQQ
TCR-CD3 inh: inhibitors of human TCR-CD3 interaction. 360,000 compounds, 0.37% hits. inhibition, % at 9.4 µM. TAMRA-labeled TCR probe fluorescence, biochemical;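 further: recombinant mutant TCR 2C K166C tagged with TAMRA read by polarization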
Tn7 DDE FP: DD(E)-Tn7 binding inhibition, primary FP screen; FP displacement of FITC-Tn7 peptide from fibrin DD(E); 0% = median of compound wells per plate; 370,000 compounds, 0.13% hits; inhibition, % at 8.3 µM; P02675;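 active means inhibition above the mean of compounds falling within the control limits plus 3 SD of them, cut at about 14% in these data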
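System: human fibrin DD(E); quantity: Fibrin-DD(E) at 2 µM final; also added: fluorescent Tn7 probe at 0.1 µM; compound dosing: single nominal test concentration of 8.3 µM per compound; schedule: 10 min preincubation, 3 h with tracer, room temperature; detection: fluorescence polarization of the labelled Tn7 tracer; repeats: one replicate per compound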
BSA probe FL: BSA probe counter-screen for TCR-CD3 inhibitors. AID 652035. inhibition, % at 9.4 µM. shares compounds with TCR-CD3 inh. 1,200 compounds, 10% hits. TAMRA-labeled BSA probe fluorescence counterscreen; in the data active means inhibition above about 23%
TCR-CD3 inh conf: confirmation of human TCR-CD3 interaction inhibitors; shares compounds with TCR-CD3 inh; inhibition, % at 9.4 µM; 1,200 compounds, 48% hits; TAMRA-labeled TCR probe fluorescence binding assay
Large screens that a line does not name were inactive (follow-up assays come after a bar, where shown). Unless noted, no stated cut-off is given here; in the data, active means inhibition above about 19%; inactive means the rest.

O=C1CS(=O)(=O)N(Cc2cccc(F)c2)c2ccc(Br)cc21	none
CC1=Nc2ccccc2/C1=C/c1nc(-c2ccc(C)s2)oc1O	TCR-CD3 inh 19 | BSA probe FL inactive | TCR-CD3 inh conf inactive
CC(=O)C(Cc1ccccc1)NC(=O)CCl (stereo unspecified)	none
CC1=NN(C(=O)c2ccccc2F)C(O)(c2ccc(Cl)cc2)C1 (stereo unspecified)	TCR-CD3 inh 23 | BSA probe FL inactive | TCR-CD3 inh conf inactive
COC(=O)c1ccc(C)c(-n2c(C)cc(C=O)c2C)c1	none
CC1=NN(C(=O)c2ccccc2Cl)C(O)(c2ccccc2)C1 (stereo unspecified)	TCR-CD3 inh 21 | BSA probe FL inactive | TCR-CD3 inh conf inactive
CCOc1ccc(/C=C2\SC(=S)N(Nc3ccccc3)C2=O)cc1OC	none
CC(C)C[C@@H](CN)NC(=O)c1nc[nH]c1C(=O)N[C@@H](Cc1ccccc1)C(=O)CNC[C@H](C)NC(=O)c1nc[nH]c1C(=O)N[C@@H](C)C(=O)O	none
COc1ccc(N2CC(C(=O)N/N=C/c3cc([N+](=O)[O-])ccc3O)CC2=O)cc1 (stereo unspecified)	TCR-CD3 inh 25 | BSA probe FL inactive | TCR-CD3 inh conf inactive
Cc1ccc(-c2nc3c(C)cc(Br)cn3c2Cc2ccsc2)cc1	TCR-CD3 inh 23 (no result: HTRA1 inh) | BSA probe FL inactive | TCR-CD3 inh conf inactive
OCCN1CCN(c2cnc(-c3ccsc3)cn2)CC1	TCR-CD3 inh 38 (no result: HTRA1 inh) | BSA probe FL inactive | TCR-CD3 inh conf inactive
Cc1cc(C)n(-c2ncc3c(n2)N(CCO)CCOC3=O)n1	none
COc1ccc(Cl)cc1C(=O)NC(=S)Nc1cc(-c2nc3ccccc3[nH]2)ccc1C	TCR-CD3 inh 47 | BSA probe FL inactive | TCR-CD3 inh conf inactive
COc1ccc(N2CCN(CC(=O)Nc3sccc3C#N)CC2)cc1	none
CC(C)(C)OC(=O)NCCc1onc(-c2ccc([N+](=O)[O-])cc2)c1C(=O)O	none
Cn1c(=O)n(C)c2cc(/C=N/N=C3/NC(=O)C(CC(=O)O)S3)ccc21 (stereo unspecified)	TCR-CD3 inh 41 | BSA probe FL inactive | TCR-CD3 inh conf 22
CC(=O)c1ccc(NC(=O)CN2C(=O)/C(=C/C(C)=C/c3ccccc3)SC2=S)cc1	TCR-CD3 inh 24 | BSA probe FL inactive | TCR-CD3 inh conf 49
CC(=O)NC(c1cccs1)c1cc(F)c2cccnc2c1O (stereo unspecified)	none
COc1cc(NC(=O)c2ccc(-c3cccnc3)c3ccoc23)cc(OC)c1OC	none (no result: HTRA1 inh)
CCOC(=O)C(C(=O)OCC)C(=O)c1cccc2ccc3ccccc3c12	none
Cc1nc2ccccc2n1CC(=O)c1ccc(O)c(O)c1	TCR-CD3 inh 45 | BSA probe FL inactive | TCR-CD3 inh conf 37
COc1ccc(CNC(=O)C[C@H]2C[C@H](C(=O)N(C(C)C)C(C)C)[C@@]3(C)c4[nH]c5cc(CCC(=O)N(C)C)ccc5c4CCN3C2=O)cc1OC	none
Cc1ccc(-n2c(O)c(C=Nc3ccccc3-c3n[nH]c(=S)[nH]c3=O)c3ccccc3c2=O)cc1C	TCR-CD3 inh 23 | BSA probe FL inactive | TCR-CD3 inh conf inactive
CCOc1ccc(C=NNc2ccc(S(=O)(=O)Nc3ccccc3C(=O)O)cc2[N+](=O)[O-])cc1OC	none (no result: mABHD4 FP, DDE Tn6 FP inh, TCR-CD3 inh, Tn7 DDE FP)
CN(CCO)c1nc(N)c2c(N)nc3c(c2c1C#N)CC(=O)N3Cc1cccs1	TCR-CD3 inh 21 | BSA probe FL inactive | TCR-CD3 inh conf inactive
CC1=NN(C(=O)c2ccccc2)C(O)(c2ccc(Br)cc2)C1 (stereo unspecified)	TCR-CD3 inh 24 | BSA probe FL inactive | TCR-CD3 inh conf 25
CC(=S)/C=C1\Sc2ccccc2N1C	none
Nc1[nH]n(-c2ccccc2)c(=O)c1N=Nc1ccc2c(c1)OCO2	none
Cc1ccc(C)c(C(=O)N(C)CC(=O)Nc2ccccc2C(F)(F)F)c1	none
C=CCNc1nc(NCCOC)c2sc(-c3ccccc3)cc2n1	none (no result: HTRA1 inh)
O=C(O)c1ccccc1C(=O)Nc1ccc(S(=O)(=O)Nc2nccs2)cc1	TCR-CD3 inh 38 | BSA probe FL inactive | TCR-CD3 inh conf inactive
O=C(Nc1ccc(S(=O)(=O)Nc2nccs2)cc1)c1nn(-c2ccccc2)ccc1=O	TCR-CD3 inh 20 | BSA probe FL inactive | TCR-CD3 inh conf 22
NNC(=O)c1cc(-c2cccs2)nc2ccccc12	none
Clc1ccc2nc(CSCc3ccccc3)cn2c1	TCR-CD3 inh 39 | BSA probe FL inactive | TCR-CD3 inh conf inactive
COC(=O)C1=C(C)NC2=C(C(=O)c3ccccc32)C1c1cccc(OC)c1 (stereo unspecified)	none
COc1ccc(OC)c(N/C(C)=C/C(=O)c2ccccc2)c1	none
CCC(=O)Nc1ccc(/C(C)=N/NC(=O)c2c(-c3ccccc3Cl)noc2C)cc1	TCR-CD3 inh 21 | BSA probe FL inactive | TCR-CD3 inh conf inactive
COc1c(S(=O)(=O)NCCN2CCOCC2)ccc(Cl)c1Cl	none
Cc1cccc(OCC(=O)NCc2ccccc2)c1	none
O=C(CCN1C(=O)/C(=C/c2ccc(Cl)cc2)SC1=S)NCCCn1ccnc1	TCR-CD3 inh 23 | BSA probe FL inactive | TCR-CD3 inh conf 20
CCc1ccc(S(=O)(=O)/N=C2\C=C(NS(=O)(=O)c3ccccc3)C(=O)c3ccccc32)cc1	none
Cn1c(/C=C/c2ccccc2)nc2ccccc2c1=O	none
C[C@@H]1CN([C@H](C)CO)C(=O)c2cc(NC(=O)Nc3ccc(C(F)(F)F)cc3)ccc2O[C@H]1CN(C)Cc1ccc(Cl)c(Cl)c1	TCR-CD3 inh 27 | BSA probe FL 24 | TCR-CD3 inh conf 46
CCCCc1c(-c2ccccc2OC)ncn1C1CCCCC1	TCR-CD3 inh 21 (no result: HTRA1 inh) | BSA probe FL inactive | TCR-CD3 inh conf inactive
O=C(COC(=O)c1cc(-c2cccs2)nn1-c1ccccc1)Nc1ccc(F)c([N+](=O)[O-])c1	TCR-CD3 inh 21 | BSA probe FL inactive | TCR-CD3 inh conf inactive
CCOc1cc(/C=N/NC(=O)COc2ccc(Cl)cc2)ccc1OS(=O)(=O)c1ccccc1	TCR-CD3 inh 28 | BSA probe FL 24 | TCR-CD3 inh conf 35
Cc1ccccc1NS(=O)(=O)c1ccc(C(=O)N2CCC2)cc1	TCR-CD3 inh 20 | BSA probe FL inactive | TCR-CD3 inh conf inactive
CC(=O)N1CCC(=NNC(=O)CSc2cc(C)c(Br)cc2C)CC1	none
Cc1ccsc1/C=N/NC(=S)NCc1ccccc1	none
CN(C)CCN(C(=O)C1CCN(S(=O)(=O)c2cccs2)CC1)c1nc2c(F)cccc2s1	none
CCN=C1NC(c2cccc(Cl)c2)C(C(=O)OC)=C(C)N1Cc1ccc(C(F)(F)F)cc1 (stereo unspecified)	none (no result: HTRA1 inh)
c1ccc(-c2nc3ccccc3[nH]2)cc1	none
